ChEMBL document CHEMBL1136326, “New benzylidenethiazolidinediones as antibacterial agents” (2003)
≈ marks a conversion by molar mass, not a printed value.

Assays:
Format in all cases: functional
[1] = Minimal inhibitory concentration (antibacterial activity) against […] ERY2 (SPNE)
Outline: (§1)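 Broth microdilution in cation-adjusted Mueller Hinton broth. Compounds in DMSO were diluted 1:10 with water to a 256 ug/mL solution, then serially 2-fold diluted, giving 0.06 to 64 μg/mL. Inoculum about 1 × 10^6 cfu/mL. Incubation at 35 C for 24 h. MIC is the lowest concentration that inhibits visible growth.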

Enterococcus faecalis = assay: Minimal inhibitory concentration (antibacterial activity) against Enterococcus faecalis 7 (EFAE); outline: as §1
Staphylococcus aureus = assay: Minimal inhibitory concentration (antibacterial activity) against Staphylococcus aureus Oxford (SAUR); outline: as §1
[2] = Streptococcus pneumoniae, read-out: MIC
[3] = Enterococcus faecalis, read-out: MIC
[4] = Staphylococcus aureus, read-out: MIC

Row | SMILES | MIC [1, 2] [µg/mL] | MIC (Enterococcus faecalis; [3]) [µg/mL] | MIC (Staphylococcus aureus; [4]) [µg/mL] | MIC [1] [µg/mL] | MIC (Enterococcus faecalis) [µg/mL] | MIC (Staphylococcus aureus) [µg/mL]
1 | CCCc1c(OCC(O)COc2ccc(/C=C3\CC(=O)NC3=O)cc2)ccc(Cl)c1Cl (centres undefined) | 64 (≈ 138 µM) | 64 (≈ 138 µM) | > 64 |  |  | 
2 | CCCc1c(OCC(O)COc2ccc(CC3SC(=O)NC3=O)cc2)ccc(Cl)c1Cl (centres undefined) | 8 (≈ 16.5 µM) | 16 (≈ 33 µM) | 8 (≈ 16.5 µM) |  |  | 
3 | CCCc1c(OCC(=O)COc2ccc(/C=C3\SC(=O)NC3=O)cc2)ccc(Cl)c1Cl | > 64 | > 64 | > 64 |  |  | 
4 | CCCc1c(OCC(O)COc2ccc(/C=C3\OC(=O)NC3=O)cc2)ccc(Cl)c1Cl (centres undefined) | 32 (≈ 68.6 µM) | 16 (≈ 34.3 µM) | 16 (≈ 34.3 µM) |  |  | 
5 | Cc1ccccc1OCC(O)COc1ccc(/C=C2\SC(=O)NC2=O)cc1 (centres undefined) | 32 (≈ 83 µM) | > 64 | 64 (≈ 166 µM) |  |  | 
6 | O=C1NC(=O)/C(=C/c2ccc(OCC(O)COc3ccccc3)cc2)S1 (centres undefined) | 64 (≈ 172 µM) | > 64 | > 64 |  |  | 
7 | O=C1NC(=O)/C(=C/c2ccc(OCC(O)COc3ccc(Cl)c(Cl)c3)cc2)S1 (centres undefined) | > 64 | > 64 | > 64 |  |  | 
8 | CCCc1cc(Cl)c(Cl)cc1OCC(O)COc1ccc(/C=C2\SC(=O)NC2=O)cc1 (centres undefined) | 4 (≈ 8.29 µM) | 8 (≈ 16.6 µM) | 8 (≈ 16.6 µM) |  |  | 
9 | CCCc1c(OC[C@@H](O)COc2ccc(/C=C3\SC(=O)NC3=O)cc2)ccc(Cl)c1Cl | 2 (≈ 4.15 µM) | 4 (≈ 8.29 µM) | 2 (≈ 4.15 µM) |  |  | 
10 | CCCc1c(OC[C@H](O)COc2ccc(/C=C3\SC(=O)NC3=O)cc2)ccc(Cl)c1Cl | 1 (≈ 2.07 µM) | 64 (≈ 133 µM) | 1 (≈ 2.07 µM) |  |  | 
11 | CCCc1c(OCCCOc2ccc(/C=C3\SC(=O)NC3=O)cc2)ccc(Cl)c1Cl | > 64 | > 64 | > 64 |  |  | 
12 | CCCc1c(OCC(O)COc2ccc(/C=C3\NC(=O)NC3=O)cc2)ccc(Cl)c1Cl (centres undefined) | 4 (≈ 8.6 µM) | 4 (≈ 8.6 µM) | 4 (≈ 8.6 µM) |  |  | 
13 | CCCc1c(OCC(N)COc2ccc(/C=C3\SC(=O)NC3=O)cc2)ccc(Cl)c1Cl (centres undefined) | 2 (≈ 4.15 µM) | 32 (≈ 66.5 µM) | 16 (≈ 33.2 µM) |  |  | 
14 | CCCc1ccccc1OCC(O)COc1ccc(/C=C2\SC(=O)NC2=O)cc1 (centres undefined) | 2 (≈ 4.84 µM) | > 64 | 16 (≈ 38.7 µM) |  |  | 
15 | CCc1ccccc1OCC(O)COc1ccc(/C=C2\SC(=O)NC2=O)cc1 (centres undefined) | 16 (≈ 40.1 µM) | 32 (≈ 80.1 µM) | 16 (≈ 40.1 µM) |  |  | 
16 | O=C1NC(=O)/C(=C/c2ccc(OCC(O)COc3ccc(Cl)c(Cl)c3Cl)cc2)S1 (centres undefined) | > 64 | > 64 | > 64 |  |  | 
17 | CCCc1c(OCC(O)COc2ccc(/C=C3\SC(=O)N(C)C3=O)cc2)ccc(Cl)c1Cl (stereo in doubt; 6) |  |  |  | >64 | >64 | >64
18 | CCCc1c(OCC(O)COc2ccc(/C=C3\SC(=O)N(C)C3=O)cc2)ccc(Cl)c1Cl (stereo in doubt; 12) |  |  |  | 1 (≈ 2.01 µM) | 4 (≈ 8.06 µM) | 8 (≈ 16.1 µM)
